The source of these data is ChEMBL document CHEMBL1154237, “Influenza A (H(1)N(1)) Antiviral and Cytotoxic Agents from Ferula assa-foetida” (J Nat Prod, 2009).

As a reminder, the IC50 is the concentration that gives 50% inhibition. A word on the IC90: it is the point of the concentration-response curve where the effect stands at 90%.

Assay [1] relates to HepG2. Briefly: Cytotoxicity against human HepG2 cells after 3 days by MTT assay. Type of assay: functional, cell-based. To be noted: HepG2, 72 h. Summed up: (§1)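 Freshly trypsinized cells were seeded at 5000-10 000 cells/well, with compounds added from DMSO stock, and cultured 3 days. Attached cells were then incubated with MTT (0.5 mg/mL, 1 h), solubilized in DMSO, and absorbance read at 550 nm.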
Background: Tetrazolium assays rely on reduction of a dye to a coloured formazan, in cell work by metabolically active cells.

In assay [2] the test system is Ca9-22. The experiment in a line: Cytotoxicity against human Ca9-22 cells after 3 days by MTT assay. Format: functional, cell-based. The following applies: Ca9-22, 72 h. Summed up: as §1
In assay [3] the test system is MCF7. The experiment in a line: Cytotoxicity against human MCF7 cells after 3 days by MTT assay. Type of assay: functional, cell-based. The following applies: MCF7, 72 h. An outline of the steps: as §1
Assay [4] concerns A549. Briefly: Cytotoxicity against human A549 cells after 3 days by MTT assay. To be noted: A549, 72 h. Type of assay: functional, cell-based. An outline of the steps: as §1
A short description of assay [5]: Cytotoxicity against human Hep3B cells after 3 days by MTT assay. Type of assay: functional, cell-based, Hep 3B2. To be noted: 72 h. An outline of the steps:
as §1

Assay [6] has as its system Influenza A virus. Briefly: Antiviral activity against Influenza A virus H1N1 infected in MDCK cells assessed as inhibition of virus-induced cytopathic effect after 3 days by XTT assay. Type of assay: functional, organism-based. To be noted: 72 h. An outline of the steps:
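MDCK cells, trypsinized and seeded at 1.0 × 10^5 cells/mL, grown 24 h at 35 °C, 5% CO2 in MEM with 2% FCS plus antibiotics. Virus added for 1 h, then test substances at several concentrations in triplicate. After 3 days at 35 °C, XTT added for 3 h and OD492/OD690 read.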
Background: Damage to the host cells serves as the signal in cytopathic effect assays.

Assay [7] deals with MDA-MB-231. Briefly: Cytotoxicity against human MDA-MB-231 cells after 3 days by MTT assay. Format: functional, cell-based. To be noted: MDA-MB-231, 72 h. An outline of the steps:
as §1

≈ marks a conversion by molar mass, not a printed value.

Regarding `COc1cccc2c1C(=O)c1c(O)c3c(c(O)c1C2=O)C[C@@](O)(C(=O)CO)C[C@@H]3O[C@H]1C[C@H](N)[C@H](O)[C@H](C)O1` [DOXORUBICIN], the IC50 is 0.16 µg/mL (≈ 0.294 µM) in assay [1]; 0.14 µg/mL (≈ 0.258 µM) in assay [2]; 0.43 µg/mL (≈ 0.791 µM) in assay [3]; 0.35 µg/mL (≈ 0.644 µM) in assay [4]; 0.41 µg/mL (≈ 0.754 µM) in assay [5].

As for `C=C1CC[C@@H]2C(C)(C)[C@H](O)CC[C@@]2(C)[C@H]1COc1ccc2ccc(=O)oc2c1` [FARNESIFEROL A], the IC50 in assay [1] was determined as 14.9 µg/mL (≈ 38.9 µM); in assay [2], 12.1 µg/mL (≈ 31.6 µM); in assay [3] it was 15.6 µg/mL (≈ 40.7 µM); in assay [6], 0.51 µg/mL (≈ 1.33 µM); in assay [4], 15.8 µg/mL (≈ 41.3 µM); in assay [7], 19 µg/mL (≈ 49.7 µM). This compound also gave an IC50 in assay [5] of 7.66 µg/mL (≈ 20 µM). The IC90 in assay [6] was 0.64 µg/mL (≈ 1.67 µM).

As for `COC(=O)CC[C@H]1C(=C(C)C)CC[C@H](C)[C@]1(C)COc1ccc2ccc(=O)oc2c1` [METHYL GALBANATE], the IC50 is 8.42 µg/mL (≈ 20.4 µM) in assay [1]; 19.1 µg/mL (≈ 46.3 µM) in assay [2]; greater than 20 µg/mL in assay [3]; 0.26 µg/mL (≈ 0.63 µM) in assay [6]; greater than 20 µg/mL in assay [4]; greater than 20 µg/mL in assay [7]. This compound also showed an IC50 in assay [5] of 4.33 µg/mL (≈ 10.5 µM).

As to `C/C(=C\COc1ccc2ccc(=O)oc2c1)CC/C=C(\C)CC[C@@H](O)C(C)(C)O`, the IC50 in assay [1] is greater than 20 µg/mL; in assay [2] it was greater than 20 µg/mL; in assay [3], 14.3 µg/mL (≈ 35.6 µM); in assay [6] it was 0.99 µg/mL (≈ 2.47 µM); in assay [4] it was 11 µg/mL (≈ 27.4 µM); in assay [7], greater than 20 µg/mL. The compound also gave an IC50 in assay [5] greater than 20 µg/mL. Further, the 90% effect concentration (IC90) in assay [6] worked out at 2.05 µg/mL (≈ 5.12 µM).

For the compound `CC1=CC(=O)[C@@H]2C(C)(C)C(=O)CC[C@@]2(C)[C@@H]1COc1ccc2ccc(=O)oc2c1`, in assay [6], the IC50 is 0.32 µg/mL (≈ 0.811 µM) and the IC90 is 0.37 µg/mL (≈ 0.938 µM).

Consider `C[C@@H]1C[C@@H](O)[C@]2(C)[C@@H](C)C(=O)CC[C@H]2[C@]1(C)COc1ccc2ccc(=O)oc2c1` [KAMOLONOL], for which the IC50 in assay [1] is greater than 20 µg/mL; in assay [2] it was greater than 20 µg/mL; in assay [3] it was greater than 20 µg/mL; in assay [4] it was greater than 20 µg/mL; in assay [7], greater than 20 µg/mL; in assay [5], 17.9 µg/mL (≈ 45 µM).

With `C=C1CC[C@]2(C)C(C)(C)[C@@H](OC(C)=O)CC[C@]2(C)[C@H]1COc1ccc2ccc(=O)oc2c1` [POLYANTHININ], the IC50 in assay [1] worked out at 10.4 µg/mL (≈ 23.8 µM); in assay [2], 12.7 µg/mL (≈ 28.9 µM); in assay [3], 9.94 µg/mL (≈ 22.7 µM); in assay [4] it was 12.3 µg/mL (≈ 28 µM); in assay [7], 15.7 µg/mL (≈ 35.8 µM); in assay [5], 5.9 µg/mL (≈ 13.5 µM).

`CC1=CC(=O)[C@@H]2C(C)(C)[C@H](O)CC[C@@]2(C)[C@@H]1COc1ccc2ccc(=O)oc2c1` [LIGUPERSIN A]: in assay [6], the IC50 stood at 0.86 µg/mL (≈ 2.17 µM) and the IC90 is 1.75 µg/mL (≈ 4.41 µM).

For `CCC(C)SSC/C=C/OS(C)=O` (stereo not drawn) [FOETISULFIDE C], the IC50 in assay [1] was greater than 20 µg/mL; in assay [2], 16.5 µg/mL (≈ 68.5 µM); in assay [3] it was greater than 20 µg/mL; in assay [4], 9.14 µg/mL (≈ 38 µM); in assay [7], greater than 20 µg/mL; in assay [5] it was 19.2 µg/mL (≈ 79.9 µM).

Take `NC12CC3CC(CC(C3)C1)C2` [AMANTADINE]: in assay [6], the IC50 was found to be 0.92 µg/mL (≈ 6.08 µM).

As to `CC1=CC[C@@H]2C(C)(C)[C@@H](O)CC[C@@]2(C)[C@@H]1COc1ccc2ccc(=O)oc2c1` [CONFEROL], the IC50 in assay [1] is 0.51 µg/mL (≈ 1.33 µM); in assay [2], 6.83 µg/mL (≈ 17.9 µM); in assay [3], 3.38 µg/mL (≈ 8.84 µM); in assay [6] it was 0.47 µg/mL (≈ 1.23 µM); in assay [4], 9.08 µg/mL (≈ 23.7 µM); in assay [7] it was greater than 20 µg/mL. This compound also returned an IC50 in assay [5] of 2.63 µg/mL (≈ 6.88 µM). Also, the IC90 in assay [6] was determined as 0.83 µg/mL (≈ 2.17 µM).

For the compound `C/C(=C\COc1ccc2ccc(=O)oc2c1)CC[C@@H]1C(C)(C)[C@H]2CC[C@]1(C)O2` [FARNESIFEROL C], in assay [6], the IC50 is 0.29 µg/mL (≈ 0.758 µM) and the IC90 was 0.5 µg/mL (≈ 1.31 µM).

Consider `CC(C)=CCC/C(C)=C/[C@@H](O)C/C(C)=C/COc1ccc2ccc(=O)oc2c1`, for which, in assay [6], the IC50 was 0.36 µg/mL (≈ 0.941 µM) and the IC90 amounted to 0.62 µg/mL (≈ 1.62 µM).

Regarding `COc1cc(C=O)ccc1O` [VANILLIN], the IC50 in assay [1] is greater than 20 µg/mL; in assay [2] it was greater than 20 µg/mL; in assay [3] it was 15.7 µg/mL (≈ 103 µM); in assay [4], 16.4 µg/mL (≈ 108 µM); in assay [7], greater than 20 µg/mL; in assay [5], greater than 20 µg/mL.

As for `CC(=O)OC(CC=C(C)C)/C(C)=C/[C@@H](O)C/C(C)=C/COc1ccc2ccc(=O)oc2c1` (stereo partly drawn), the IC50 is 15.6 µg/mL (≈ 35.4 µM) in assay [1]; 14.2 µg/mL (≈ 32.3 µM) in assay [2]; greater than 20 µg/mL in assay [3]; 0.81 µg/mL (≈ 1.84 µM) in assay [6]; greater than 20 µg/mL in assay [4]; greater than 20 µg/mL in assay [7]. For the same compound, the IC50 in assay [5] turned out to be 9.82 µg/mL (≈ 22.3 µM). In addition, in assay [6], the IC90 worked out at 1.56 µg/mL (≈ 3.54 µM).

In the case of `CC(C)=C1CC[C@H](C)[C@](C)(COc2ccc3ccc(=O)oc3c2)[C@H]1CCC(=O)O` [GALBANIC ACID], the IC50 in assay [6] worked out at 0.45 µg/mL (≈ 1.13 µM).
